The target in data set [1] is T1, Kappa-type opioid receptor (Cavia porcellus, UniProt P41144). As to the kind of experiment: Displacement of [3H]-HS665 from KOR in guinea pig brain membranes. It counts as cell membranes, Membrane. For orientation: In a radioligand displacement assay an active substance lowers the binding of a labelled ligand.
Data set [2] deals with Kappa-type opioid receptor (Cavia porcellus) (UniProt P41144). As to the kind of experiment: (§1) Agonist activity at KOR in guinea pig brain membranes assessed as stimulation of [35S]GTPgammaS binding measured after 1 hr by liquid scintillation counting analysis. The class given is functional, cell membranes. To be noted: Membrane, filed as agonist, DDE = dose-dependent effect. (GTPγS resists hydrolysis and so accumulates on activated G proteins.)

The target of data set [3] is T1, Kappa-type opioid receptor. The data set is described as §1. The class given is functional, cell membranes, Membrane.
Data set [4] concerns Mus musculus. As to the kind of experiment: Antinociceptive activity in CD-1 mouse assessed as maximum possible effect at 10 nmol, icv measured after 15 to 120 mins by tail-flick test. The class given is functional, organism-based. To be noted: time 15-120 min. The essentials:
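Tail flick test in mice after intracerebroventricular injection of 10 nmol/mouse, with vehicle-treated and U50,488H control groups. Antinociception was expressed as maximum possible effect. N = 7 per group.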
(In hot-plate and tail-flick tests a longer latency is read as antinociception.)

The test system of data set [5] is Mus musculus. Put plainly: Antinociceptive activity in formalin-induced CD-1 mouse model of nociception assessed as reduction in total time spent in paw licking during early phase at 100 nmol, sc pretreated for 15 mins followed by formalin challenge measured up to 10 mins by formalin test. The class given is functional, organism-based. To be noted: time 25.0 min. The essentials: (§2)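 Subcutaneous injection into the mouse paw at 100 nmol/mouse, given 15 min before formalin challenge. Nociceptive behaviour was scored in the early and late phases against vehicle and U50,488H groups. Analysis used one-way ANOVA with Tukey's multiple comparisons test.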

Data set [6] concerns Mus musculus. Put plainly: Antinociceptive activity in formalin-induced CD-1 mouse model of nociception assessed as reduction in total time spent in paw licking during late phase at 100 nmol, sc pretreated for 15 mins followed by formalin challenge measured after 10 to 40 mins by formalin test. It counts as functional, organism-based. The note with it: time 15-55 min. In a few lines: as §2

The test system of data set [7] is Mus musculus. Put plainly: Antinociceptive activity in CD-1 mouse assessed as maximum possible effect at 20 umol/kg, iv measured after 15 to 120 mins by tail-flick test. It counts as functional, organism-based. To be noted: dose 20.0 µmol/kg, time 15-120 min. In a few lines:
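Intravenous dosing at 20 μmol/kg in mice, followed by tail flick testing with antinociception expressed as maximum possible effect. Vehicle-treated animals served as controls. N = 8.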

Data set [8] in a line: Cmax in C57/BL6 mouse plasma at 13.9 mg/kg, iv administered via bolus by LC-MS/MS analysis. It counts as ADME, organism-based. Set-up: dose 13.9 mg/kg, route iv. The essentials:
(§3)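 Single intravenous bolus given to mice. Plasma concentrations were measured, and noncompartmental analysis gave Cmax, Tmax, t1/2 and AUC extrapolated to infinity. The calibration range was 10–1000 nM, with correlation coefficient >0.99 and the curve fit with 1/x2 weighting.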

The nature of data set [9]: Tmax in C57/BL6 mouse plasma at 13.9 mg/kg, iv administered via bolus by LC-MS/MS analysis. It counts as ADME, organism-based. The essentials:
as §3

Data set [10] can be described thus: Half life in C57/BL6 mouse plasma at 13.9 mg/kg, iv administered via bolus by LC-MS/MS analysis. The class given is ADME, organism-based. The essentials: as §3
Data set [11] can be described thus: AUC (infinity) in C57/BL6 mouse plasma at 13.9 mg/kg, iv administered via bolus by LC-MS/MS analysis. The class given is ADME, organism-based. Also on record: time infinity, dose 13.9 mg/kg, route iv. In a few lines: as §3
Data set [12] in a line: Drug uptake in C57/BL6 mouse brain at 13.9 mg/kg, iv administered via bolus by LC-MS/MS analysis. The class given is ADME, organism-based. To be noted: in vivo, BLD = below limit of detection. The essentials:
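Single intravenous bolus given to mice. Brain homogenates were analysed for drug exposure against a calibration curve spanning 10–1000 nM, fit with 1/x2 weighting.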

Activity calls are given as the source filed them. No cut-off for these calls is given here. Square brackets hold non-standard residues; d marks the D form. Peptide text beside a SMILES is read from it. dNle = CCCC[C@@H](N)C(=O)O

T1 sequence (P41144 whole entry): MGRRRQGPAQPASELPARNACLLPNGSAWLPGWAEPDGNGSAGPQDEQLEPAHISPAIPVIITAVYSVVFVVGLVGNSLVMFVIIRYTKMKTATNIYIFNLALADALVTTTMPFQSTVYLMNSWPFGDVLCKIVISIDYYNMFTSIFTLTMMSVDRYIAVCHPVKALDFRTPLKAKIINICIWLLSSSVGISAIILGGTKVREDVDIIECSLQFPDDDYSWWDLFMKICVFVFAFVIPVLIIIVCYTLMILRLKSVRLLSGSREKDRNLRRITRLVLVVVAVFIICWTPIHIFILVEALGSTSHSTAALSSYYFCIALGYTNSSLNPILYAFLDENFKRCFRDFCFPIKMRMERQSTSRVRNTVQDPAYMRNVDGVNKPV
Sequence of Kappa-type opioid receptor (Cavia porcellus) (P41144 whole entry): as above

As usually defined, the Ki is the dissociation constant of the complex between target and ligand, obtained from inhibition or displacement. Low values mean a stronger hold on the target, high ones a looser hold on the target. `Oc1cccc(CCN(CCc2ccccc2)CC2CCC2)c1` yielded an inhibition constant (Ki) in data set [1] of 1.91 nM. In other words, the single-digit nanomolar range.

As usually defined, the EC50 is the concentration that produces a half-maximal response. Molecule `CCCC[C@@H](NC(=O)[C@@H](Cc1ccccc1)NC(=O)[C@H](N)Cc1ccc(O)cc1)C(=O)N[C@H](CCCNC(=N)N)C(N)=O` returned an inhibition constant (Ki) in data set [1] of 1.11 nM. For the same molecule, the Activity result in data set [2] was “Dde”. Also, the EC50 in [3] is 9550 nM.

The molecule `CCCC[C@@H](NC(=O)[C@@H](Cc1ccccc1)NC(=O)[C@H](N)Cc1c[nH]c2ccccc12)C(=O)N[C@H](CCCNC(=N)N)C(N)=O` came in with an inhibition constant (Ki) in [1] of 3.07 nM. The Activity result in data set [2] was “Dde”. The EC50 in data set [3] is 5.13 nM.

Molecule `CCCC[C@@H](NC(=O)[C@H]1Cc2ccccc2CN1C(=O)[C@H](N)Cc1ccccc1)C(=O)N[C@H](CCCNC(=N)N)C(N)=O` registered a Ki in data set [1] of 3.63 nM. The EC50 in data set [3] was 7.94 nM.

Consider `CCCC[C@@H](NC(=O)[C@@H](Cc1cccc(F)c1)NC(=O)[C@H](N)Cc1ccccc1)C(=O)N[C@H](CCCNC(=N)N)C(N)=O`, for which the Ki in data set [1] was 3 nM. Further, the Activity result in data set [2] was “Dde”. Besides, the 50% effective concentration (EC50) in [3] was 1860 nM. For the same molecule, the result in [4], in data set [5] and in data set [6] was Active.

For orientation: Cmax means the peak of the concentration-time curve. Broadly, the Tmax is the time at which the peak concentration occurs. A word on the half-life: it is how long it takes for the measured level to halve. Higher therefore signals slow decline. As a reminder, the AUC(0-inf) is the area under the concentration-time curve extrapolated to infinity. A low value points to less exposure. Consider `CCCC[C@@H](NC(=O)[C@@H](Cc1ccc(F)cc1)NC(=O)[C@H](N)Cc1ccccc1)C(=O)N[C@H](CCCNC(=N)N)C(N)=O`, for which the Ki in data set [1] turned out to be 0.92 nM. For the same molecule, the EC50 in data set [3] is 955 nM. Also, the result in [4], in data set [7], in data set [5] and in [6] was Active. In data set [8], this molecule displayed a Cmax of 109 nM. In data set [9], the Tmax was 15 min. Moreover, the half-life in data set [10] worked out at 20.6 min. Moreover, in data set [11], the AUC(0-inf) is 0.0842 µM·h. In data set [12], the Drug uptake result was “Bld”.

For `CCCC[C@@H](NC(=O)[C@@H](Cc1ccccc1)NC(=O)[C@H](N)Cc1cccc(F)c1)C(=O)N[C@H](CCCNC(=N)N)C(N)=O`, the affinity in data set [1] corresponds to a Ki of 1.28 nM. In addition, the Activity entry in data set [2] was “Dde”. In data set [3], the half-maximal effective concentration (EC50) is 22.4 nM. The outcome in data set [4], in [7], in [5] and in [6] was Active.

Consider `CCCC[C@@H](NC(=O)[C@@H](Cc1ccccc1)NC(=O)[C@H](N)Cc1ccccc1F)C(=O)N[C@H](CCCNC(=N)N)C(N)=O`, for which the affinity in data set [1], expressed as Ki, was 4.35 nM. In data set [3], the EC50 was 1350 nM. For the same molecule, the outcome in data set [4], in data set [5] and in data set [6] was Active.

In [1], `CCCC[C@@H](NC(=O)[C@@H](Cc1ccccc1)NC(=O)[C@H](N)Cc1ccccc1)C(=O)N[C@H](CCCNC(=N)N)C(N)=O` (H-[dF][dF][dNle][dR]-NH2) yielded an inhibitory constant (Ki) of 2.33 nM. The EC50 in data set [3] was 26.3 nM. In data set [4], the outcome was Active. The same molecule registered a maximum concentration (Cmax) in data set [8] of 93 nM. Also, the Tmax in [9] was 5 min. In addition, the half-life in data set [10] is 12.7 min. Besides, in [11], the area under the curve AUC(0-inf) is 0.0364 µM·h. Also, in data set [12], the Drug uptake entry is “Bld”.

Source of the values: ChEMBL document CHEMBL5126672, “Discovery of κ Opioid Receptor (KOR)-Selective d-Tetrapeptides with Improved In Vivo Antinociceptive Effect after Peripheral Administration” (ACS Med Chem Lett, 2022).
